Measured values as given in ChEMBL document CHEMBL1121506, “Evaluation of rotenone and related compounds as antagonists of slow-reacting substance of anaphylaxis” (J Med Chem, 1980).
≈ marks a conversion by molar mass, not a printed value.

Assays:
Cavia porcellus [1] = species: Cavia porcellus; assay: Compound was evaluated for the inhibitory activity against slow reacting substance of anaphylaxis (SRS-A) of guinea pig ileum; format: functional, organism-based
Summary of the method: (§1)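 Guinea pig ileum strip in Tyrode's solution at 37 °C, aerated with 95% O2-5% CO2. SRS-A came from rat peritoneal shock fluid after passive peritoneal anaphylaxis, and its specificity was checked against atropine (5 × 10^-7 M) and mepyramine (10^-6 M). The SRS-A dose was set to give ca. 60% of maximal contraction. Antagonist was added 2 min before challenge; percent inhibition was read, and IC50 was interpolated from dose-response curves.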

Cavia porcellus [2] = assay: Compound was evaluated in vivo for collapse time in guinea pig anaphylaxis model at dose 5 mg/kg; format: functional
Summary of the method: (§2)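 Guinea pigs were sensitized with 10% ovalbumin (1 mL s.c. plus 1 mL i.p.), and about 4 weeks later received the antagonist orally. They were then exposed to aerosolized ovalbumin, with collapse time as the endpoint and no collapse within 6 min taken as maximal protection. Groups (4–15 animals) were compared with controls by one-way ANOVA and Dunnett's test after Bartlett's test.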

Cavia porcellus [3] = species: Cavia porcellus; assay: Compound was evaluated for the inhibitory activity against Acetylcholine in guinea pig ileum; format: functional; parameters: concentration or dose not given beside the values
Cavia porcellus [4] = species: Cavia porcellus; assay: Compound was evaluated for the inhibitory activity against Serotonin in guinea pig ileum; format: functional
Cavia porcellus [5] = species: Cavia porcellus; assay: Compound was evaluated for the inhibitory activity against Histamine in guinea pig ileum; format: functional; parameters: concentration or dose not given beside the values
Cavia porcellus [6] = assay: Compound was evaluated in vivo for collapse time in guinea pig anaphylaxis model at dose 10 mg/kg; format: functional; summary of the method: as §2
Cavia porcellus [7] = species: Cavia porcellus; assay: Compound was evaluated for the inhibitory activity against slow reacting substance of anaphylaxis (SRS-A) of guinea pig ileum;NA denotes not active; format: functional, organism-based; summary of the method: as §1
Cavia porcellus [8] = species: Cavia porcellus; assay: Compound was evaluated for the inhibitory activity against slow reacting substance of anaphylaxis (SRS-A) of guinea pig ileum;NA means not active; format: functional, organism-based
Summary of the method: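 Guinea pig ileum strip in Tyrode's solution at 37 °C, aerated with 95% O2-5% CO2. SRS-A came from rat peritoneal shock fluid after passive peritoneal anaphylaxis, dosed to give ca. 60% of maximal contraction. Atropine (5 × 10^-7 M) and mepyramine (10^-6 M) checks were run. Antagonist was added 2 min before SRS-A challenge, and percent inhibition recorded. IC50 was interpolated from two or at least three dose-response curves.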

Structure (SMILES) | IC50 (Cavia porcellus [1]) [mg/L] | Collapse time (Cavia porcellus [2]) [s] | Inhibition (Cavia porcellus [3]) [%] | Inhibition (Cavia porcellus [4]) [%] | Inhibition (Cavia porcellus [5]) [%] | Collapse time (Cavia porcellus [6]) [s] | IC50 (Cavia porcellus [7]) | IC50 (Cavia porcellus [8])
C=C(C)[C@H]1Cc2c(ccc3c2O[C@@H]2COc4cc(OC)c(OC)cc4[C@@H]2C3=O)O1 [ROTENONE] | 0.0155 (≈ 0.0393 µM) | 288 | 15 | 92 | 38 |  |  | 
C=C(C)[C@H]1Cc2c(ccc3c(=O)c4c(oc23)COc2cc(OC)c(OC)cc2-4)O1 [DEHYDROROTENONE] |  | 216 | 0 |  | 0 | 248 | Not Active | 
COc1cc2c(cc1OC)[C@]1(O)C(=O)c3ccc4c(c3O[C@@H]1CO2)C=CC(C)(C)O4 [TEPHROSIN] | 0.2 (≈ 0.487 µM) |  |  |  |  |  |  | 
COc1cc2c(cc1OC)[C@@H]1C(=O)c3ccc4oc(C(C)C)cc4c3O[C@@H]1CO2 [ISOROTENONE] | 0.062 (≈ 0.157 µM) |  | 28 |  | 30 | 211 |  | 
C=C(C)[C@H]1Cc2c(ccc3c2OC2COc4cc(OC)c(OC)cc4C2/C3=N/OC(C)=O)O1 (stereo not given in full) | 0.4 (≈ 0.886 µM) |  |  |  |  |  |  | 
C=C(C)[C@H]1Cc2c(ccc3c2OC2COc4cc(OC)c(OC)cc4C2/C3=N/OC(=O)OCC)O1 (stereo not given in full) [O-CARBETHOXY ROTENONE OXIME] | 0.4 (≈ 0.831 µM) |  |  |  |  |  |  | 
C=C(C)[C@H]1Cc2c(ccc(C(=O)Cc3cc(OC)c(OC)cc3OCC(=O)O)c2O)O1 |  |  | 0 |  | 0 | 167 |  | Not Active
C=C(C)[C@H]1Cc2c(ccc3c2OC2COc4cc(OC)c(OC)cc4C2/C3=N/O)O1 (stereo not given in full) | 0.4 (≈ 0.977 µM) |  |  |  |  | 248 |  | 
C=C(C)[C@H]1Cc2c(ccc3c2OC2COc4cc(OC)c(OC)cc4C2(OC(C)=O)C3=O)O1 (stereo not given in full) [ACETYLROTENOLENE] |  |  | 0 |  | 0 |  |  | Not Active
CCCc1c(OCC(O)COc2ccc3c(=O)cc(C(=O)[O-])oc3c2CCC)ccc(C(C)=O)c1O.[Na+] (stereo not given) [FPL-55712 SODIUM SALT] | 0.042 |  | 0 | 0 | 0 | 253 |  | 
C=C(C)[C@H]1Cc2c(ccc3c2O[C@H]2COc4cc(OC)c(OC)cc4[C@H]2C3=O)O1 | 0.0247 (≈ 0.0626 µM) |  | 11 | 87 | 28 | 240 |  | 
COc1cc2c(cc1OC)[C@@H]1C(=O)c3ccc4c(c3O[C@@H]1CO2)C[C@H](C(C)C)O4 | 0.0238 (≈ 0.06 µM) |  | 25 | 60 | 29 |  |  | 
